bIAP inh: bovine intestinal alkaline phosphatase inhibitors, primary screen, selectivity assay for TNAP inhibitor project, biochemical, bovine IAP, CDP-star luminescence. alkaline phosphatase, intestinal [Bos taurus]. purified bovine IAP, 30 min. inhibition, % at 20 µM. 190,000 tested, under 10 active;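 active = over 50% inhibition of intestinal alkaline phosphatase at 20 µM in the single-dose screen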
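System: purified bovine intestinal alkaline phosphatase (IAP) enzyme; Input: IAP diluted 1/65,000,000 in the well; Measured by: CDP-star luminescence signal; Compound dosing: 20 µM single dose; Incubation: 30 min reaction at room temperature.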
bIAP activator: bovine intestinal alkaline phosphatase activators, primary screen, biochemical, bovine IAP, CDP-star luminescence | alkaline phosphatase, intestinal [Bos taurus] | purified bovine IAP, 30 min; hits give high values; fold of DMSO-control signal, blank-subtracted | activation factor at 20 µM | 200,000 compounds, 0.17% hits | AID 1016, 2008;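 active = activation factor of 2 or more at 20 µM, a signal rise over negative controls twice the positive control's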
mIAP activ: activators of mouse IAP, primary screen, biochemical, luminescence, uHTS. intestinal alkaline phosphatase [Mus musculus]. muIAP, CDP-Star luminescence, 30 min; hits give high values; 1 = vehicle-only enzyme signal, 0 = enzyme-free wells. activation factor at 10 µM. 330,000 compounds, 0.24% hits;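 active = activation factor of at least 2 at 20 µM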
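System: Mouse IAP enzyme | Also added: CDP-Star substrate | Dosing: Compounds dispensed in DMSO | Schedule: 30 min enzyme-substrate-compound incubation at room temperature | Technique: Chemiluminescence readout | Control set: DMSO-only wells and no-enzyme negative control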
mIAP inh: inhibitors of mouse IAP, primary screen, biochemical, luminescence, uHTS; 330,000 compounds, 0.2% hits; inhibition, % at 10 µM; AID 2806, 2010; purified mouse IAP, CDP-Star luminescence, 30 min;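 active = inhibition of at least 40% at 10 µM in the primary screen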;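 note: plate controls were DMSO with enzyme for no effect and no enzyme wells for full effect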
hIAP block: human IAP inhibitors, primary screen, biochemical, luminescence, uHTS. Intestinal-type alkaline phosphatase (Homo sapiens), P09923. purified IAP, CDP-Star luminescence, 30 min. 330,000 compounds, 0.12% hits. inhibition, % at 10 µM;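 active = inhibition reaching a set limit with compound at 10 µM in the primary screen, cut at about 35% in these data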;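 note: plate controls were DMSO wells with enzyme for no effect and no-enzyme buffer wells for full effect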
Target sequence (P09923 whole entry, looked up): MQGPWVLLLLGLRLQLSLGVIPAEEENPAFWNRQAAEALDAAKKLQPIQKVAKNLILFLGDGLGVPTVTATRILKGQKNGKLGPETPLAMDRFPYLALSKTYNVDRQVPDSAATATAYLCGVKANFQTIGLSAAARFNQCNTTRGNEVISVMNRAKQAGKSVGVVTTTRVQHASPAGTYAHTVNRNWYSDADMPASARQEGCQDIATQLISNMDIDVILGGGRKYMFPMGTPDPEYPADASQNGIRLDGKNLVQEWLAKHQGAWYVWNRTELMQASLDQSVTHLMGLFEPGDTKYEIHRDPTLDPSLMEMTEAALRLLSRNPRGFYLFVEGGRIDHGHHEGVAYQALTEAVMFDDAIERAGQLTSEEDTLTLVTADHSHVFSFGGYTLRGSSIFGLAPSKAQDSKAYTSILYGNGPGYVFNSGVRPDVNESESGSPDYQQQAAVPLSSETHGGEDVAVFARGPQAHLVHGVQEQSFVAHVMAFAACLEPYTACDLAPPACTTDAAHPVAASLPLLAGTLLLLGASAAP
hIAP act: human IAP activators, primary screen, biochemical, luminescence, uHTS. activation factor at 10 µM. purified human IAP, CDP-Star luminescence, 30 min; hits give high values; 1 = vehicle-only enzyme, 0 = enzyme-free background. 330,000 compounds, 0.16% hits. Intestinal-type alkaline phosphatase (Homo sapiens), P09923;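 active = activation factor of the enzyme at least 2-fold when tested at 20 µM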
mIAP inh conf: inhibitors of mouse IAP, confirmation, biochemical, luminescence, single concentration; shares compounds with mIAP inh; purified mouse IAP, CDP-Star luminescence, 30 min; inhibition, % at 10 µM; 11,000 compounds, 4.7% hits; AID 434971, 2010;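 active = inhibition of at least 40% at 10 µM in either of the two replicates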;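 note: plate controls were DMSO wells with enzyme for no effect and buffer wells lacking enzyme for full effect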
Numbers without * were called inactive; i = inactive; x = no result shown. Only some compounds are listed: those with a hit (about 0.79% of all), similar ones and a draw of the others.

SMILES | bIAP inh | bIAP activator | mIAP activ | mIAP inh | hIAP block | hIAP act | mIAP inh conf
C=CCSC1=N/C(=C\c2sccc2C)C(=O)S1 | 14 | 0.9 | 0.81 | 19 | 11 | 0.89 | x
Cc1cc(NC(=O)Nc2cccc(Cl)c2)n(-c2ccccc2)n1 | x | x | 3* | -204 | -86 | 1.9 | -97
Cc1ccc(C)c(CN2CCC(CNC(=O)Nc3ccc(F)c(Cl)c3)CC2)c1 | x | x | 3.4* | -235 | -54 | 1.5 | -98
O=C(N/N=C/c1ccc[nH]1)c1ccc2c(c1)OCO2 | 2 | 1 | 0.5 | 50* | -12 | 1.1 | 64*
CC(C)=CCc1c(O)c(CC=C(C)C)c2c(c1O)-c1cc(O)c(O)cc1CC2 | x | x | 0.38 | 62* | 0 | 1 | 60*
Cc1cc(NS(=O)(=O)c2ccc(Nc3nc(-c4ccc(C)c(C)c4)cs3)cc2)no1 | x | 0.3 | 0.99 | 1 | 1 | 0.99 | x
Cc1ccc(S(=O)(=O)N2CCC(C(=O)Nc3ccc(S(=O)(=O)N4CCCC4)cc3)CC2)cc1C | x | x | 2.2* | -115 | 8 | 0.92 | -122
CN(C)C(=O)c1ccc(NC(=O)c2ccccc2Sc2ccccc2C#N)cc1 | 39 | 0.6 | 1 | 0 | 0 | 1 | x
C#CCOCCOCCOCCNc1nc(N2CCN(C(=O)CCCCCCCCCCNC(=O)Cn3cc(CCCCCN)nn3)CC2)nc(N2CCN(C(=O)CCCCCCCCCCNC(=O)[C@@H](CCSC)n3cc(CCO)nn3)CC2)n1 | x | x | 4.2* | -321 | -14 | 1.1 | -256
CN(C)N1C(N)=C(C#N)C(c2cccc3ccccc23)C2=C1CC(c1ccccc1)CC2=O (stereo not drawn) | -7 | 1.1 | 0.84 | 16 | 6 | 0.94 | x
COc1ccc(C(=O)OCC(=O)Nc2ncc([N+](=O)[O-])s2)cc1OC | x | x | 0.37 | 63* | 12 | 0.88 | 76*
CCNC(=S)N1C2CCC1CC(NC(=O)Nc1ccc(C(=O)OCC)cc1)C2 (stereo not drawn) | -12 | 1.1 | 1.6 | -56 | 8 | 0.92 | x
C=CCc1cccc2cc(C(=O)NNC(=O)CC#N)c(=O)oc12 | x | x | 0.55 | 45* | -5 | 1 | 55*
CCOC(=O)N1CCN(C(=O)C2CCN(S(=O)(=O)c3cc(C)ccc3OC)CC2)CC1 | 3 | 1 | 1 | -1 | -10 | 1.1 | x
CC(NC(=O)c1ccco1)C12CC3CC(CC(C3)C1)C2 (stereo not drawn) | x | x | 1.1 | -11 | -1 | 1 | x
CCN(CCn1cccn1)C(=O)c1cccc(OC2CCN(S(C)(=O)=O)CC2)c1 | x | x | 0.93 | 7 | 4 | 0.96 | x
CC(=O)Nc1csc2ccccc12 | -4 | 1 | 0.98 | 2 | 1 | 0.99 | x
NC(=O)[C@@H]1CCCCNc2c(I)cc([N+](=O)[O-])cc2C(=O)N[C@@H](CCC(=O)O)C(=O)N[C@@H](CO)C(=O)N1 | 20 | 0.8 | 0.97 | 3 | 18 | 0.82 | x
C#CCOCCOCCOCCNc1nc(N2CCN(C(=O)CCCCCCCCCCNC(=O)[C@H](CO)n3cc(CCCCCN)nn3)CC2)nc(N2CCN(C(=O)CCCCCCCCCCNC(=O)[C@H](CCCN=C(N)N)n3cc(C[C@@H](C)CC)nn3)CC2)n1 | x | x | 1.5 | -52 | 2 | 0.98 | x
CN(C(=O)c1ccc(NC(=O)Cc2ccc(NC(=O)C3CCCN(C(=O)C4CCCCC4)C3)cc2)cc1)C1CC1 (stereo not drawn) | x | x | 1.2 | -20 | 8 | 0.92 | x
CC(C)NC(=O)N(C)C[C@H]1Oc2ccc(NC(=O)Nc3ccc4c(c3)OCO4)cc2C(=O)N([C@H](C)CO)C[C@@H]1C | x | x | 1.3 | -25 | -18 | 1.2 | x
O=C(CCN1N=C(c2ccccc2)CCC1=O)NCC1CCCO1 (stereo not drawn) | x | x | 1 | -3 | -12 | 1.1 | x
